Reference: ChEMBL document CHEMBL2390820, “3-Biphenylimidazo[1,2-a]pyridines or [1,2-b]pyridazines and analogues, novel Flaviviridae inhibitors” (Eur J Med Chem, 2013)
Values after ≈ are worked out from the molar mass of the structure shown.

Experiments:
Hepatitis C virus = assay: Antiviral activity against HCV genotype 1b infected in Huh5-2 cells assessed as inhibition of viral replication after 4 days by luciferase reporter gene assay; assay type: functional, organism-based, Hepacivirus hominis, Huh-5-2; settings: Hepatitis C virus, genotype 1b, Huh-5-2, 96 h
Procedure, shortened: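 Huh 5-2 cells carrying the HCV subgenomic luciferase replicon were seeded at 5 × 10³/well with compound and incubated 4 days at 37 °C. Medium was removed and luciferase activity quantified. EC50 is the minimum concentration reducing replicon-driven luciferase signal by 50%.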

[1] = Cytotoxicity against MDBK cells assessed as growth inhibition after 3 days by MTS assay; assay type: cell-based, Bos taurus; settings: cattle
Procedure, shortened: (§1)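 MDBK or Huh 5-2 cells were seeded at 5 × 10³/well in MEM-FCS, with serial compound dilutions added 24 h later. Cells proliferated 3 days at 37 °C, then metabolic activity was read by MTS/PMS. CC50 is the concentration inhibiting proliferation of exponentially growing cells by 50%, by linear interpolation.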

[2] = Antiviral activity against BVDV NADL infected in MDBK cells assessed as inhibition of virus-induced cytopathic effect formation after 5 days by MTS assay; assay type: functional, cell-based, Bovine viral diarrhea virus 1-NADL; settings: Bovine viral diarrhea virus isolates and strains, 120 h
Procedure, shortened: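 MDBK cells were seeded at 5 × 10³/well in MEM-FCS and held 24 h at 37 °C, 5% CO₂. Medium was replaced with 5-fold serial compound dilutions, then BVDV inoculum was added at MOI 2. CPE was read by MTS as OD at 490 nm. EC50 is the concentration giving 50% protection against virus-induced CPE, by linear interpolation.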

[3] = Cytotoxicity against human Huh5-2 cells assessed as growth inhibition after 3 days by MTS assay; assay type: cell-based, Huh-5-2; procedure, shortened: as §1
[4] = Selectivity index, ratio of CC50 for Huh5-2 cells to EC50 for HCV genotype 1b infected in Huh5-2 cells; set-up: species or system Huh-5-2
Procedure, shortened: (§2)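 Selectivity index is the ratio of CC50 from the 3-day MTS/PMS proliferation assay to EC50 in the same cell line. For Huh 5-2 the EC50 is from the luciferase replicon assay; for MDBK it is from the MTS CPE assay.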

[5] = Selectivity index, ratio of CC50 for MDBK cells to EC50 for BVDV NADL infected in MDBK cells; procedure, shortened: as §2

| SMILES | EC50 (Hepatitis C virus) [µg/mL] | CC50 at 72 h [1] [µg/mL] | EC50 [2] [µg/mL] | CC50 at 72 h [3] [µg/mL] | Ratio CC50/EC50 [4] | Ratio CC50/EC50 [5] |
| --- | --- | --- | --- | --- | --- | --- |
| CC(C)(C)c1nc2ccc(-c3ccsc3)nn2c1-c1cccc(-c2ccco2)c1 | 8.6 (≈ 21.5 µM) | > 100 | > 100 | 41.3 (≈ 103 µM) | 4.8 |  |
| Fc1ccc(-c2nc3ccc(-c4ccsc4)nn3c2-c2ccc(-c3ccccc3)cc2)cc1 | > 112 | > 50 | > 50 | > 112 | >1 | >1 |
| Fc1ccc(-c2nc3ccccn3c2-c2cccc(-c3ccncc3)c2)cc1 | 20.2 (≈ 55.3 µM) | 7 (≈ 19.2 µM) | 0.98 (≈ 2.68 µM) | 45.5 (≈ 125 µM) | 2.3 | 7.1 |
| COc1ccccc1-c1nc2ccccn2c1-c1cccc(-c2cccc(O)c2)c1 | 3.5 (≈ 8.92 µM) |  |  | 40.3 (≈ 103 µM) | 11.4 |  |
| COc1ccccc1-c1nc2ccc(-c3ccsc3)cn2c1-c1cccc(-c2ccccc2)c1 | 17.5 (≈ 38.2 µM) | > 100 | 68.6 (≈ 150 µM) | 56.8 (≈ 124 µM) | 3.3 | >1.5 |
| c1ccc(-c2cccc(-c3c(-c4ccsc4)nc4ccc(-c5ccsc5)cn34)c2)cc1 | 64.5 (≈ 148 µM) | > 100 | 6.6 (≈ 15.2 µM) | > 115 | >1.8 | >15.2 |
| COc1cccc(-c2nc3ccc(-c4ccsc4)cn3c2-c2cccc(-c3ccccc3)c2)c1 | 52.4 (≈ 114 µM) | > 100 | 15 (≈ 32.7 µM) | 85.2 (≈ 186 µM) | 1.6 | >6.7 |
| COc1cccc(-c2cccc(-c3c(-c4ccc(F)cc4)nc4ccccn34)c2)c1 | 4.3 (≈ 10.9 µM) | 11.5 (≈ 29.2 µM) | 3.1 (≈ 7.86 µM) | 50.2 (≈ 127 µM) | 11.8 | 3.7 |
| COc1ccccc1-c1nc2ccccn2c1-c1cccc(-c2ccc(O)cc2)c1 | 18.8 (≈ 47.9 µM) | > 100 | 17.7 (≈ 45.1 µM) | 43.8 (≈ 112 µM) | 2.3 | >5.6 |
| CCOC(=O)c1nc2ccc(-c3ccsc3)cn2c1-c1cccc(-c2ccccc2)c1 | 53.1 (≈ 125 µM) | 67.7 (≈ 159 µM) | > 67.7 | > 118 | >2.2 |  |
| CN1CCN(c2ccc3nc(-c4ccc(F)cc4)c(-c4ccc(-c5ccccc5)cc4)n3n2)CC1 |  | > 50 | > 50 | 45.3 (≈ 97.7 µM) |  | >1 |
| COc1ccc(-c2nc3ccc(-c4ccsc4)cn3c2-c2cccc(-c3ccccc3)c2)cc1 | 56.8 (≈ 124 µM) | > 100 | 22.7 (≈ 49.5 µM) | > 109 | >1.9 | >4.4 |
| COc1ccc(-c2cccc(-c3c(-c4ccc(F)cc4)nc4ccccn34)c2)cc1 | 1.63 (≈ 4.13 µM) | > 100 | 2.8 (≈ 7.1 µM) | 34.8 (≈ 88.2 µM) | 21.3 | >36 |
| CC(C)(C)c1nc2ccc(-c3ccsc3)nn2c1-c1cccc(-c2cccc(O)c2)c1 | 3.9 (≈ 9.16 µM) | > 100 | 3.7 (≈ 8.69 µM) | 20 (≈ 47 µM) | 5.2 | >26.7 |
| Fc1ccc(-c2cccc(-c3c(-c4ccc(F)cc4)nc4ccccn34)c2)cc1 | 10.3 (≈ 26.9 µM) | 5.4 (≈ 14.1 µM) | 3.9 (≈ 10.2 µM) | 54.5 (≈ 143 µM) | 5.3 | 1.4 |
| Fc1ccc(-c2nc3ccc(N4CCOCC4)nn3c2-c2ccccc2-c2ccccc2)cc1 | 11.1 (≈ 24.6 µM) | 31 (≈ 68.8 µM) | 11 (≈ 24.4 µM) | 11.1 (≈ 24.6 µM) | 1 | 3 |
| Oc1ccc(-c2cccc(-c3c(-c4ccc(F)cc4)nc4ccccn34)c2)cc1 | 13.5 (≈ 35.5 µM) |  |  | 69.5 (≈ 183 µM) | 5.1 |  |
| Fc1ccc(-c2nc3ccc(-c4ccccc4)nn3c2-c2ccc(-c3ccccc3)cc2)cc1 |  | > 50 | > 50 | 45.3 (≈ 103 µM) |  | >1 |
| COc1ccccc1-c1nc2ccc(-c3ccsc3)nn2c1-c1cccc(-c2ccco2)c1 | 15.1 (≈ 33.6 µM) |  |  | 54.3 (≈ 121 µM) | 3.6 |  |
| CC(C)(C)c1nc2ccc(-c3ccsc3)nn2c1-c1cccc(-c2ccccc2O)c1 | 30.1 (≈ 70.7 µM) | > 100 | > 100 | 75.3 (≈ 177 µM) | 2.5 |  |
| COc1ccccc1-c1nc2ccc(-c3ccsc3)nn2c1-c1cccc(-c2ccoc2)c1 | 11.1 (≈ 24.7 µM) | > 100 | > 100 | 15.7 (≈ 34.9 µM) | 1.4 |  |
